According to ChEMBL document CHEMBL2046340, “Naphthoquinones from Onosma paniculata induce cell-cycle arrest and apoptosis in melanoma Cells” (J Nat Prod, 2012):
pIC50: −log10 of the molar value. The source made the active and inactive calls. The rule behind the calls is not given here.

Columns and labels:
U-251 = experiment: Cytotoxicity against human U251 cells after 72 hrs by XTT assay; type: functional, cell-based; settings: U-251, 72 h
How it was run: (§1)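 U251 glioblastoma and HCT 116 colon cells grown in high-glucose DMEM with 2 mM glutamine and 10% FBS. 5000 cells/well attached overnight, then received at least eight concentrations for 72 h (0.5% DMSO vehicle). XTT read 1.5 h after addition. IC50 by four-parameter logistic fit; two passages × three wells, six independent experiments, mean ± SEM.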

[1] = Cytotoxicity against human SBcl2 cells after 72 hrs by XTT assay; type: functional, cell-based; settings: SBcl2, 72 h
How it was run: (§2)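 Melanoma lines (SBcl2, WM35, WM9, WM164) kept in RPMI 1640 with 2 mM glutamine and 2% FBS, 37 °C, 5% CO2. Plated at 5000 cells/well overnight and treated 72 h across at least eight concentrations (freshly diluted from DMSO; vehicle 0.5% DMSO). XTT absorbance read after 1.5 h. IC50 from four-parameter logistic curves; two passages in triplicate, six experiments, mean ± SEM.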

[2] = Cytotoxicity against human WM35 cells after 72 hrs by XTT assay; type: functional, cell-based; settings: WM35, 72 h; how it was run: as §2
[3] = Cytotoxicity against human WM164 cells after 72 hrs by XTT assay; type: functional, cell-based; settings: WM164, 72 h; how it was run: as §2
MRC5 [4] = experiment: Cytotoxicity against human MRC5 cells after 72 hrs by XTT assay; type: cell-based; settings: MRC5, 72 h
How it was run: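 MRC-5 lung fibroblasts in MEM with 2 mM glutamine and 10% FBS. Seeded at 10 000 cells/well, attached overnight, then treated 72 h with at least eight concentrations (DMSO stock diluted in medium, 0.5% DMSO vehicle). XTT was added and read 1.5 h later. IC50 came from a four-parameter logistic curve; two passages × triplicate wells, six independent experiments, mean ± SEM.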

CCRF-CEM = experiment: Cytotoxicity against human CCRF-CEM cells after 72 hrs by XTT assay; type: functional, cell-based
How it was run: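 CCRF-CEM leukaemia cells in RPMI 1640 with 2 mM glutamine and 10% FBS, 37 °C, 5% CO2. Seeded at 10 000 cells/well and exposed for 72 h to at least eight concentrations, freshly diluted from DMSO into medium (vehicle 0.5% DMSO). XTT with electron coupling reagent was read after 4 h. IC50 came from a four-parameter logistic fit over two passages × three wells; six independent experiments.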

[5] = Cytotoxicity against human WM9 cells after 72 hrs by XTT assay; type: functional, cell-based; settings: WM9, 72 h; how it was run: as §2
MRC5 [6] = experiment: Selectivity ratio of IC50 for human MRC5 cells to IC50 for human CCRF-CEM cells
How it was run: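 The ratio uses XTT viability IC50s from a 72 h exposure. MRC-5 fibroblasts were grown in MEM and CCRF-CEM cells in RPMI 1640, both with 10% FBS; both were seeded at 10 000 cells/well. XTT was read after 1.5 h (MRC-5) or 4 h (CCRF-CEM). IC50s came from four-parameter logistic fits over at least eight concentrations, six independent experiments.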

HCT-116 = experiment: Cytotoxicity against human HCT116 cells after 72 hrs by XTT assay; type: functional, cell-based; settings: HCT-116, 72 h; how it was run: as §1
MDA-MB-231 = experiment: Cytotoxicity against human MDA-MB-231 cells after 72 hrs by XTT assay; type: functional, cell-based; settings: MDA-MB-231, 72 h
How it was run: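 MDA-MB-231 breast cancer cells, RPMI 1640 with 2 mM glutamine and 10% FBS, 37 °C in 5% CO2. Seeded at 5000 cells/well, adhered overnight, then 72 h exposure over at least eight concentrations with 0.5% DMSO vehicle. XTT readout after 1.5 h. Four-parameter logistic IC50 from two passages each in three wells; mean ± SEM of six experiments.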

[7] = Cell cycle arrest in human SBcl2 cells assessed as increase of cells accumulation at S phase at IC50 after 12 to 72 hrs using propidium iodide staining by FACS analysis; type: functional, cell-based
How it was run: (§3)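 Melanoma lines were kept in RPMI 1640 with 2 mM L-glutamine, 2% FBS and penicillin/streptomycin at 37 °C under 5% CO2. Cells were exposed for 12–72 h, with 0.5% DMSO vehicle controls, then trypsinized. 5 × 10^5 cells were fixed in ice-cold 70% EtOH for 10 min at 4 °C, washed in PBS and stained with PI/RNase A for 15 min at 37 °C. Phases were read by flow cytometry; n = 3 means.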

[8] = Induction of apoptosis in human WM9 cells assessed as accumulation at sub-G1 phase at IC50 after 24 […]
WM164 [9] = experiment: Induction of apoptosis in human WM164 cells assessed as increased accumulation at sub-G1 phase at IC50 after 24 […]
WM35 = experiment: Induction of morphological changes in human WM35 cells assessed as less density and round shape phenotype with fewer dendrites of cells at IC50 after 24 to 48 hrs; type: functional, cell-based
WM164 [10] = experiment: Induction of morphological changes in human WM164 cells assessed as less density and round shape phenotype with fewer dendrites of cells at IC50 after 24 to 48 hrs; type: functional, cell-based
SBcl2 [11] = experiment: Induction of morphological changes in human SBcl2 cells assessed as less density and round shape phenotype with fewer dendrites of cells at IC50 after 24 to 48 hrs; type: functional, cell-based
[12] = Cell cycle arrest in human WM35 cells assessed as increase of cells accumulation at S phase at IC50 after 12 to 72 hrs using propidium iodide staining by FACS analysis; type: functional, cell-based; how it was run: as §3
[13] = Cell cycle arrest in human WM164 cells assessed as accumulation at G2/M phase at IC50 after 12 to 72 hrs using propidium iodide staining by FACS analysis; type: functional, cell-based; how it was run: as §3
SBcl2 [14] = experiment: Induction of apoptosis in human SBcl2 cells assessed as accumulation at sub-G1 phase at IC50 after 24 […]
[15] = Induction of apoptosis in human WM35 cells assessed as accumulation at sub-G1 phase at IC50 after 24 […]
[16] = Cell cycle arrest in human WM9 cells assessed as accumulation at G2/M phase at IC50 after 12 to 72 hrs using propidium iodide staining by FACS analysis; type: functional, cell-based; how it was run: as §3
WM9 = experiment: Induction of morphological changes in human WM9 cells assessed as less density and round shape phenotype with fewer dendrites of cells at IC50 after 24 to 48 hrs; type: functional, cell-based

| SMILES | pIC50 (U-251) | pIC50 [1] | pIC50 [2] | pIC50 [3] | pIC50 (MRC5 [4]) | pIC50 (CCRF-CEM) | pIC50 [5] | Ratio IC50 (MRC5 [6]) | pIC50 (HCT-116) | pIC50 (MDA-MB-231) | other results |
| --- | --- | --- | --- | --- | --- | --- | --- | --- | --- | --- | --- |
| CC(=O)O[C@H](CC=C(C)C)C1=CC(=O)c2c(O)ccc(O)c2C1=O [ACETYLSHIKONIN] | 4.80 | 4.89 | 4.51 | 4.15 | 5.59 | 6.00 | 4.63 | 2.6 | 5.05 | 4.95 | – |
| CC(C)=CC[C@@H](OC(=O)CC(C)(C)O)C1=CC(=O)c2c(O)ccc(O)c2C1=O [BETA-HYDROXYISOVALERYLSHIKONIN] | 4.63 | 5.08 | 4.89 | 4.51 | 5.41 | 6.22 | 4.90 | 6 | 5.39 | 5.34 | – |
| CC(C)=CC[C@@H](OC(=O)C=C(C)C)C1=CC(=O)c2c(O)ccc(O)c2C1=O [DIMETHYLACRYLSHIKONIN] | 4.51 | 5.96 | 5.64 | 5.08 | 5.62 | 5.72 | 5.57 | 1.3 | 4.70 | 4.63 | Activity [7]: Active; Activity [8]: 20%; Activity (WM164 [9]): 20%; Activity (WM35): Active; Activity (WM164 [10]): Active; Activity (SBcl2 [11]): Active; Activity [12]: Active; Activity [13]: Active; Activity (SBcl2 [14]): 20%; Activity [15]: 20%; Activity [16]: Active; Activity (WM9): Active |
| CC[C@]1(O)C[C@@H]2CN(CCc3c([nH]c4ccccc34)[C@@](C(=O)OC)(c3cc4c(cc3OC)N(C)[C@H]3[C@@](O)(C(=O)OC)[C@H](OC(C)=O)[C@]5(CC)C=CCN6CC[C@]43[C@@H]65)C2)C1 [VINBLASTINE] | 8.09 | 7.96 | 8.46 | 8.38 | 7.62 | 8.03 | 7.82 | – | 8.06 | 7.51 | – |
